pIC50: −log10 of the molar value.
Legend:
Mus musculus [1] = experiment: Prodrug conversion in ip dosed Swiss mouse assessed as albitiazolium bromide formation administered QD for 4 days; format: ADME, organism-based; conditions: in vivo, 96 h
[2] = tested on: Plasmodium vinckei petteri; experiment: Antimalarial activity against Plasmodium vinckei petteri 279BY infected in po dosed Swiss mouse assessed as reduction in parasitemia administered QD for 4 days measured on day 5; format: functional
In short: (§1)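 P. vinckei-infected mice, 4-day suppressive test, dosing once daily for 4 days by ip or oral route; vehicle DMSO for both routes except some compounds given in 0.9% NaCl (ip) or water (po); ED50 = dose inhibiting in vivo parasite growth by 50%.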

[3] = tested on: Plasmodium vinckei petteri; experiment: Antimalarial activity against Plasmodium vinckei petteri 279BY infected in ip dosed Swiss mouse assessed as reduction in parasitemia administered QD for 4 days measured on day 5; format: functional; in short: as §1
Plasmodium falciparum = experiment: Antiplasmodial activity against Plasmodium falciparum assessed as inhibition of [3H]hypoxanthine incorporation after 48 hrs; format: functional, organism-based
In short: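 P. falciparum Nigerian strain blood stages, modified Desjardins microtiter test; drug contact one parasite cycle (48 h); growth read as [³H]hypoxanthine incorporation into nucleic acids; IC50 = concentration giving 50% growth inhibition.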

Mus musculus [4] = experiment: Prodrug conversion in po dosed Swiss mouse assessed as albitiazolium bromide formation administered QD for 4 days; format: ADME, organism-based; conditions: in vivo, 96 h
[5] = tested on: Plasmodium vinckei petteri; experiment: Ratio of ED50 for Plasmodium vinckei petteri 279BY infected in […] dosed Swiss mouse; format: functional
[6] = Aqueous solubility of the compound; format: physicochemical; conditions: water

Row | Structure (SMILES) | Drug metabolism (Mus musculus [1]) | pIC50 (Plasmodium falciparum) | Drug metabolism (Mus musculus [4]) | solubility [6] [mg/mL] | ED50 [2] [mg/kg] | ED50 [3] [mg/kg] | Ratio ED50 [5]
1 | CSS/C(CCOC(=O)[C@@H](N)C(C)C)=C(/C)N(C=O)CCCCCCCCCCCCN(C=O)/C(C)=C(/CCOC(=O)[C@@H](N)C(C)C)SSC.Cl | Active | 6.80 |  |  | 58 | 1 | 1.7
2 | C/C1=C(\CCOC(=O)[C@@H](N)C(C)C)SS/C(CCOC(=O)[C@@H](N)C(C)C)=C(/C)N(C=O)CCCCCCCCCCCCN1C=O.Cl | Active | 6.23 |  |  | 37 | 1 | 4.1
3 | CCSS/C(CCOP1(=O)OCc2ccccc2O1)=C(/C)N(C=O)CCCCCCCCCCCCN(C=O)/C(C)=C(/CCOP1(=O)OCc2ccccc2O1)SSCC (centres undefined) | Active | 6.28 |  |  | > 90 | 5 | 
4 | CCSS/C(CCOP(=O)([O-])[O-])=C(/C)N(C=O)CCCCCCCCCCCCN(C=O)/C(C)=C(/CCOP(=O)([O-])[O-])SSCC.[Li+].[Li+].[Li+].[Li+] | Active | 5.24 |  |  | 60 | 1.1 | 1.8
5 | C/C(=C(\CCOP1(=O)OCc2ccccc2O1)SSCc1ccccc1)N(C=O)CCCCCCCCCCCCN(C=O)/C(C)=C(/CCOP1(=O)OCc2ccccc2O1)SSCc1ccccc1 (centres undefined) |  | 6.06 |  |  | > 90 | > 5 | 
6 | C/C(=C(\CCOP(=O)([O-])[O-])SSCc1ccccc1)N(C=O)CCCCCCCCCCCCN(C=O)/C(C)=C(/CCOP(=O)([O-])[O-])SSCc1ccccc1.[Li+].[Li+].[Li+].[Li+] | Active | 5.36 |  |  | > 90 | 3 | 
7 | Cc1c(CCO)sc[n+]1CCCCCCCCCCCC[n+]1csc(CCO)c1C.[Br-].[Br-] [ALBITIAZOLIUM BROMIDE] |  |  |  |  | 13 | 0.2 | 1.5
8 | CCN(CC)CCCC(C)Nc1ccnc2cc(Cl)ccc12 (centres undefined) [CHLOROQUINE] |  |  |  |  | 3.4 | 1.1 | 

The next lines start with results.

Row | Drug metabolism (Mus musculus [1]) | pIC50 (Plasmodium falciparum) | Drug metabolism (Mus musculus [4]) | solubility [6] [mg/mL] | Structure (SMILES) | ED50 [2] [mg/kg] | ED50 [3] [mg/kg] | Ratio ED50 [5]
9 | Active | 8.22 | Active |  | CSS/C(CCO)=C(/C)N(C=O)CCCCCCCCCCCCN(C=O)/C(C)=C(/CCO)SSC | 15 | 0.4 | 2.7
10 |  | 8.18 |  |  | Cc1c(CCOP(=O)(O)O)sc[n+]1CCCCCCCCCCCC[n+]1csc(CCOP(=O)(O)O)c1C | 34 | 0.34 | 1
11 | Active | 8.27 |  |  | CCSS/C(CCO)=C(/C)N(C=O)CCCCCCCCCCCCN(C=O)/C(C)=C(/CCO)SSCC | 44 | 1.1 | 2.5
12 | Active | 8.89 |  |  | CCCSS/C(CCO)=C(/C)N(C=O)CCCCCCCCCCCCN(C=O)/C(C)=C(/CCO)SSCCC | > 54 | 0.5 | 
13 | Active | 7.84 |  |  | C/C(=C(\CCO)SSCc1ccccc1)N(C=O)CCCCCCCCCCCCN(C=O)/C(C)=C(/CCO)SSCc1ccccc1 | 80 | 1.3 | 1.6
14 | Active | 7.19 |  |  | C/C1=C(\CCO)SS/C(CCO)=C(/C)N(C=O)CCCCCCCCCCCCN1C=O | 22 | 0.9 | 
15 | Active | 7.62 |  |  | CC(=O)OCC/C1=C(\C)N(C=O)CCCCCCCCCCCCN(C=O)/C(C)=C(/CCOC(C)=O)SS1 | 7.3 | 1 | 13.7
16 |  | 7.21 |  |  | CCOP(=O)(OCC)OCC/C(SSCC)=C(\C)N(C=O)CCCCCCCCCCCCN(C=O)/C(C)=C(/CCOP(=O)(OCC)OCC)SSCC | > 90 | > 1 | 
17 | Active | 6.89 |  | 27 | C/C1=C(\CCOC(=O)[C@@H](N)CCCCN)SS/C(CCOC(=O)[C@@H](N)CCCCN)=C(/C)N(C=O)CCCCCCCCCCCCN1C=O.Cl.Cl | 50 | 0.9 | 1.8
18 | Active | 6.92 |  | 27 | CSS/C(CCOC(=O)[C@@H](N)CCCCN)=C(/C)N(C=O)CCCCCCCCCCCCN(C=O)/C(C)=C(/CCOC(=O)[C@@H](N)CCCCN)SSC.Cl.Cl | 44 | 1 | 2.3

From ChEMBL document CHEMBL2062403, “Disulfide prodrugs of albitiazolium (T3/SAR97276): synthesis and biological activities” (J Med Chem, 2012)
